Calls of active or inactive are those of the source. The rule behind the calls is not given here.
Test system: HL-60
Assay: Cytotoxicity against human HL-60 cells after 72 hrs by MTT assay
Format: functional, cell-based
Outline: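 HL-60 cells grown in RPMI 1640 with 10% FBS, L-glutamine, penicillin and streptomycin, seeded at 3 × 10^4 cells/mL, and preincubated 24 h at 37 °C in 5% CO2. Sample in EtOH-H2O (1:1) added to a final 0.01-10 µg/mL, with vehicle-only controls, for 72 h. MTT added for 4 h, then formazan dissolved in DMSO and read at 550 nm. IC50 taken from the dose-response curve.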

Row | SMILES | Activity | IC50 (HL-60, 72 h)
1 | CC(C)CC[C@H](O)[C@@H](C)[C@H]1[C@@H](O[C@@H]2O[C@H](CO)[C@@H](O)[C@H](O)[C@H]2O)C[C@H]2[C@@H]3CC=C4C[C@@H](O)C[C@@H](O[C@@H]5O[C@@H](C)[C@H](O)[C@@H](O)[C@H]5O)[C@]4(C)[C@H]3CC[C@]12C | inactive | 
2 | CC(C)CC[C@H](O)[C@@H](C)[C@H]1[C@@H](O[C@@H]2O[C@H](CO)[C@@H](O)[C@H](O)[C@H]2O)C[C@H]2[C@@H]3CC=C4C[C@@H](O)C[C@@H](O[C@@H]5O[C@H](CO)[C@@H](O)[C@H](O)[C@H]5O)[C@]4(C)[C@H]3CC[C@]12C | inactive | 
3 | C[C@@H]1CC[C@@]2(OC1)O[C@H]1C[C@H]3[C@@H]4C[C@H](O)[C@H]5C[C@@H](O[C@@H]6O[C@H](CO)[C@H](O[C@@H]7O[C@H](CO)[C@@H](O)[C@H](O[C@@H]8OC[C@@H](O)[C@H](O)[C@H]8O)[C@H]7O[C@@H]7O[C@H](CO)[C@@H](O)[C@H](O)[C@H]7O)[C@H](O)[C@H]6O)[C@H](O)C[C@]5(C)[C@H]4CC[C@]3(C)[C@H]1[C@@H]2C |  | > 10 µg/mL

Reference: ChEMBL document CHEMBL1158007, “Steroidal glycosides from the bulbs of Allium jesdianum” (J Nat Prod, 1999)
